The values below come from ChEMBL document CHEMBL1129534, “Antitumor agents. 163. Three-dimensional quantitative structure-activity relationship study of 4'-O-demethylepipodophyllotoxin analogs using the modified CoMFA/q2-GRS approach” (J Med Chem, 1996).

Several values for one entry are separate records, joined by “and”; a condition that tells them apart may be missing. Equal values may be shown once.

This experiment addresses DNA topoisomerase II (Homo sapiens) (UniProt P11388+Q02880). As to the kind of experiment: Compound tested for ability to form a cellular covalent topoisomerase II-DNA complex. Format: functional. In a few lines:
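Read-out is intracellular covalent topoisomerase II–DNA complex formation, scored as the percentage of cellular protein–DNA complex formed (PCPDCF). For CoMFA modelling the values were transformed to ln(PCPDCF + 1).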

For the compound `COc1cc([C@@H]2c3cc4c(cc3[C@@H](NCc3ccc(C(F)(F)F)cc3)[C@H]3COC(=O)[C@H]23)OCO4)cc(OC)c1O`, the Protein-DNA complex formation came to 99%.

Regarding `COc1cc([C@@H]2c3cc4c(cc3[C@@H](NC(=O)c3cccc(C#N)c3)[C@H]3COC(=O)[C@H]23)OCO4)cc(OC)c1O`, the Protein-DNA complex formation was 149%.

Consider `COc1cc([C@@H]2c3cc4c(cc3[C@@H](Nc3ccc(Cl)cc3)[C@H]3COC(=O)[C@H]23)OCO4)cc(OC)c1O`, for which the Protein-DNA complex formation stood at 99%.

In turn, `COc1cc([C@@H]2c3cc4c(cc3[C@@H](NC(=O)c3ccccc3)[C@H]3COC(=O)[C@H]23)OCO4)cc(OC)c1O` came in with a Protein-DNA complex formation of 177%.

`COc1cc([C@@H]2c3cc4c(cc3[C@@H](NC(=O)c3ccc([N+](=O)[O-])cc3)[C@H]3COC(=O)[C@H]23)OCO4)cc(OC)c1O` gave a Protein-DNA complex formation of 160%.

In turn, `COC(=O)c1cc(N[C@@H]2c3cc4c(cc3[C@@H](c3cc(OC)c(O)c(OC)c3)[C@H]3C(=O)OC[C@@H]32)OCO4)ccc1O` gave a Protein-DNA complex formation of 83%.

For `COc1cc([C@@H]2c3cc4c(cc3[C@@H](Nc3ccccc3F)[C@H]3COC(=O)[C@H]23)OCO4)cc(OC)c1O`, the Protein-DNA complex formation came out at 121%.

As to `COc1cc([C@@H]2c3cc4c(cc3[C@H](N)[C@H]3COC(=O)[C@H]23)OCO4)cc(OC)c1O`, the Protein-DNA complex formation was 8%.

In turn, `COCCN[C@@H]1c2cc3c(cc2[C@@H](c2cc(OC)c(O)c(OC)c2)[C@H]2C(=O)OC[C@@H]21)OCO3` displayed a Protein-DNA complex formation of 111%.

For the compound `COc1cc([C@@H]2c3cc4c(cc3[C@@H](Nc3cccc(CO)c3)[C@H]3COC(=O)[C@H]23)OCO4)cc(OC)c1O`, the Protein-DNA complex formation was found to be 235%.

Compound `COc1cc([C@@H]2c3cc4c(cc3[C@@H](O[C@@H]3O[C@@H]5CO[C@@H](C)O[C@H]5[C@H](O)[C@H]3O)[C@H]3COC(=O)[C@H]23)OCO4)cc(OC)c1O` returned a Protein-DNA complex formation of 100%.

`COc1cc([C@@H]2c3cc4c(cc3[C@@H](Nc3ccc(N)cc3)[C@H]3COC(=O)[C@H]23)OCO4)cc(OC)c1O` yielded a Protein-DNA complex formation of 330%.

Regarding `COc1cc([C@@H]2c3cc4c(cc3[C@@H](Nc3ccc(C(=O)O)cc3)[C@H]3COC(=O)[C@H]23)OCO4)cc(OC)c1O`, the Protein-DNA complex formation was 6.9% and 1.9%.

As to `COc1cc([C@@H]2c3cc4c(cc3[C@@H](NCCN(C)C)[C@H]3COC(=O)[C@H]23)OCO4)cc(OC)c1O`, the Protein-DNA complex formation is 183% and 203%.

`COc1cc([C@@H]2c3cc4c(cc3[C@H](NCCO)[C@H]3COC(=O)[C@H]23)OCO4)cc(OC)c1O` displayed a Protein-DNA complex formation of 0%.

In turn, `COc1cc([C@@H]2c3cc4c(cc3[C@@H](NCCCO)[C@H]3COC(=O)[C@H]23)OCO4)cc(OC)c1O` showed a Protein-DNA complex formation of 89.2%.

`CCOC(=O)c1ccc(N[C@@H]2c3cc4c(cc3[C@@H](c3cc(OC)c(O)c(OC)c3)[C@H]3C(=O)OC[C@@H]32)OCO4)cc1`: the Protein-DNA complex formation was 207%.

In the case of `COc1cc([C@@H]2c3cc4c(cc3[C@@H](NC(=O)c3ccc(N)cc3)[C@H]3COC(=O)[C@H]23)OCO4)cc(OC)c1O`, the Protein-DNA complex formation worked out at 120%.

Regarding `COc1cc([C@@H]2c3cc4c(cc3[C@@H](NCCN3CCCCC3)[C@H]3COC(=O)[C@H]23)OCO4)cc(OC)c1O`, the Protein-DNA complex formation is 183% and 190%.

Compound `COc1cc([C@@H]2c3cc4c(cc3[C@@H](Nc3ccccc3)[C@H]3COC(=O)[C@H]23)OCO4)cc(OC)c1O` returned a Protein-DNA complex formation of 243%.

Regarding `COC(=O)c1ccc(N[C@@H]2c3cc4c(cc3[C@@H](c3cc(OC)c(O)c(OC)c3)[C@H]3C(=O)OC[C@@H]32)OCO4)cc1O`, the Protein-DNA complex formation was determined as 129%.

As to `COc1cc([C@@H]2c3cc4c(cc3[C@@H](Nc3ccc(I)cc3)[C@H]3COC(=O)[C@H]23)OCO4)cc(OC)c1O`, the Protein-DNA complex formation came out at 64%.

In the case of `COc1cc([C@@H]2c3cc4c(cc3[C@@H](NCc3ccccc3N)[C@H]3COC(=O)[C@H]23)OCO4)cc(OC)c1O`, the Protein-DNA complex formation was 184%.

In the case of `COc1cc([C@@H]2c3cc4c(cc3[C@@H](Nc3ccc5c(c3)OCO5)[C@H]3COC(=O)[C@H]23)OCO4)cc(OC)c1O`, the Protein-DNA complex formation is 164%.

`COc1cc([C@@H]2c3cc4c(cc3[C@@H](Nc3cccc(N)c3)[C@H]3COC(=O)[C@H]23)OCO4)cc(OC)c1O`: the Protein-DNA complex formation was 140%.

`COc1cc([C@@H]2c3cc4c(cc3[C@@H](NCc3ccc([N+](=O)[O-])cc3)[C@H]3COC(=O)[C@H]23)OCO4)cc(OC)c1O` gave a Protein-DNA complex formation of 216%.

Turning to `COc1cc([C@@H]2c3cc4c(cc3[C@@H](Nc3cc([N+](=O)[O-])ccc3O)[C@H]3COC(=O)[C@H]23)OCO4)cc(OC)c1O`, the Protein-DNA complex formation amounted to 15%.

`COc1cc([C@@H]2c3cc4c(cc3[C@@H](Nc3cccc(Br)c3)[C@H]3COC(=O)[C@H]23)OCO4)cc(OC)c1O`: the Protein-DNA complex formation was 62%.

On to `COc1cc([C@@H]2c3cc4c(cc3[C@@H](Sc3ccc(O)cc3)[C@H]3COC(=O)[C@H]23)OCO4)cc(OC)c1O`, for which the Protein-DNA complex formation amounted to 10%.

As for `COc1cc([C@@H]2c3cc4c(cc3[C@H](O)[C@H]3COC(=O)[C@H]23)OCO4)cc(OC)c1O`, the Protein-DNA complex formation worked out at 3.3%.

`COc1cc([C@@H]2c3cc4c(cc3[C@@H](Nc3ccc(Oc5ccccc5)cc3)[C@H]3COC(=O)[C@H]23)OCO4)cc(OC)c1O` registered a Protein-DNA complex formation of 97%.

Consider `COc1cc([C@@H]2c3cc4c(cc3[C@@H](Nc3ccc([N+](=O)[O-])cc3)[C@H]3COC(=O)[C@H]23)OCO4)cc(OC)c1O`, for which the Protein-DNA complex formation worked out at 323%.

For `COc1cc([C@@H]2c3cc4c(cc3[C@@H](N)[C@H]3COC(=O)[C@H]23)OCO4)cc(OC)c1O`, the Protein-DNA complex formation came out at 36.4%.

The compound `COc1cc([C@@H]2c3cc4c(cc3[C@@H](NCCO)[C@H]3COC(=O)[C@H]23)OCO4)cc(OC)c1O` gave a Protein-DNA complex formation of 121%.

Take `COc1cc([C@@H]2c3cc4c(cc3[C@@H](Nc3cccc(O)c3)[C@H]3COC(=O)[C@H]23)OCO4)cc(OC)c1O`: the Protein-DNA complex formation is 290%.

Turning to `COc1cc([C@@H]2c3cc4c(cc3[C@@H](NCCCN(C)C)[C@H]3COC(=O)[C@H]23)OCO4)cc(OC)c1O`, the Protein-DNA complex formation was 186% and 179%.

In the case of `COc1cc([C@@H]2c3cc4c(cc3[C@@H](NC(=O)c3ccccc3F)[C@H]3COC(=O)[C@H]23)OCO4)cc(OC)c1O`, the Protein-DNA complex formation amounted to 128%.

As for `COc1cc([C@@H]2c3cc4c(cc3[C@@H](NCc3ccccc3)[C@H]3COC(=O)[C@H]23)OCO4)cc(OC)c1O`, the Protein-DNA complex formation came to 181%.

With `COc1cc([C@@H]2c3cc4c(cc3[C@@H](NCc3ccc(C#N)cc3)[C@H]3COC(=O)[C@H]23)OCO4)cc(OC)c1O`, the Protein-DNA complex formation came to 284%.

Turning to `COc1cc([C@@H]2c3cc4c(cc3[C@@H](NCc3cccc(C#N)c3)[C@H]3COC(=O)[C@H]23)OCO4)cc(OC)c1O`, the Protein-DNA complex formation turned out to be 225%.

For `COc1cc([C@@H]2c3cc4c(cc3[C@@H](NCc3cccc(Cl)c3)[C@H]3COC(=O)[C@H]23)OCO4)cc(OC)c1O`, the Protein-DNA complex formation was determined as 159%.

Turning to `COc1ccc(N[C@@H]2c3cc4c(cc3[C@@H](c3cc(OC)c(O)c(OC)c3)[C@H]3C(=O)OC[C@@H]32)OCO4)cc1OC`, the Protein-DNA complex formation turned out to be 180%.

The compound `COc1cc([C@@H]2c3cc4c(cc3[C@@H](Nc3ccc(F)cc3)[C@H]3COC(=O)[C@H]23)OCO4)cc(OC)c1O` gave a Protein-DNA complex formation of 213%.

The compound `COc1cc([C@@H]2c3cc4c(cc3[C@@H](NCc3ccc(F)cc3)[C@H]3COC(=O)[C@H]23)OCO4)cc(OC)c1O` had a Protein-DNA complex formation of 169%.

For the compound `COc1cc([C@@H]2c3cc4c(cc3[C@@H](NC(=O)c3ccc(C#N)cc3)[C@H]3COC(=O)[C@H]23)OCO4)cc(OC)c1O`, the Protein-DNA complex formation was determined as 159%.

`CCOC(=O)c1ccccc1N[C@@H]1c2cc3c(cc2[C@@H](c2cc(OC)c(O)c(OC)c2)[C@H]2C(=O)OC[C@@H]21)OCO3` yielded a Protein-DNA complex formation of 4%.

Turning to `COc1cc([C@@H]2c3cc4c(cc3[C@@H](Nc3ccc(N5CCOCC5)cc3)[C@H]3COC(=O)[C@H]23)OCO4)cc(OC)c1O`, the Protein-DNA complex formation was 140%.

`COc1cc([C@@H]2c3cc4c(cc3[C@@H](NCc3ccccc3F)[C@H]3COC(=O)[C@H]23)OCO4)cc(OC)c1O` gave a Protein-DNA complex formation of 126%.

The compound `COc1cc([C@@H]2c3cc4c(cc3[C@@H](NC(=O)c3ccccc3O)[C@H]3COC(=O)[C@H]23)OCO4)cc(OC)c1O` gave a Protein-DNA complex formation of 160%.

Regarding `COc1cc([C@@H]2c3cc4c(cc3[C@@H](Nc3cc(OC)c(OC)c(OC)c3)[C@H]3COC(=O)[C@H]23)OCO4)cc(OC)c1O`, the Protein-DNA complex formation is 47%.

Take `COc1cc([C@@H]2c3cc4c(cc3[C@@H](NC(=O)c3ccc(F)cc3)[C@H]3COC(=O)[C@H]23)OCO4)cc(OC)c1O`: the Protein-DNA complex formation was found to be 117%.

`COc1cc([C@@H]2c3cc4c(cc3[C@@H](Nc3cc(F)cc(F)c3)[C@H]3COC(=O)[C@H]23)OCO4)cc(OC)c1O` had a Protein-DNA complex formation of 115%.

With `COc1cc([C@@H]2c3cc4c(cc3[C@@H](Nc3cccc([N+](=O)[O-])c3)[C@H]3COC(=O)[C@H]23)OCO4)cc(OC)c1O`, the Protein-DNA complex formation stood at 230%.

The compound `COc1cc([C@@H]2c3cc4c(cc3[C@@H](Nc3cccc(F)c3)[C@H]3COC(=O)[C@H]23)OCO4)cc(OC)c1O` had a Protein-DNA complex formation of 158%.

In the case of `COC(=O)c1cccc(N[C@@H]2c3cc4c(cc3[C@@H](c3cc(OC)c(O)c(OC)c3)[C@H]3C(=O)OC[C@@H]32)OCO4)c1`, the Protein-DNA complex formation was 249%.

`COc1cc([C@@H]2c3cc4c(cc3[C@@H](Nc3cccc(C(C)=O)c3)[C@H]3COC(=O)[C@H]23)OCO4)cc(OC)c1O` gave a Protein-DNA complex formation of 150%.

Compound `COc1cc([C@@H]2c3cc4c(cc3[C@@H](OC(=O)c3ccc(N)cc3)[C@H]3COC(=O)[C@H]23)OCO4)cc(OC)c1O` yielded a Protein-DNA complex formation of 94%.

For `COc1cc([C@@H]2c3cc4c(cc3[C@@H](NC(=O)c3ccc(C(C)=O)cc3)[C@H]3COC(=O)[C@H]23)OCO4)cc(OC)c1O`, the Protein-DNA complex formation was 124%.

Regarding `COc1cc([C@@H]2c3cc4c(cc3[C@@H](Nc3ccc5c(c3)OCCO5)[C@H]3COC(=O)[C@H]23)OCO4)cc(OC)c1O`, the Protein-DNA complex formation came out at 279%.
